The source of these data is paper PMC11223151 (ACS Omega, 2024).

Structures are written as SMILES. Converted amounts (≈) assume the structure as drawn.

As usually defined, the IC50 is the concentration at which inhibition is half-maximal. A word on the inhibition: it is the share of the control response that was lost under treatment.

Common to all, as to format: cell-based
The subject of series [1] is human lymphocytes. Kind of series: Comet assay. An outline of the steps:
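Freshly isolated human lymphocytes from fresh blood were exposed to test compound at 40–0.078 μg/mL. Controls were 20% DMSO (positive) and normal saline (negative). Cells in low-melting agarose went onto slides precoated with normal-melting agarose, then cold lysis overnight, alkaline unwinding at pH >13, and electrophoresis for 30 min at 300 mA, 24 V. Slides were neutralised at pH 7.5 and ethidium bromide-stained. Tail length and head diameter were scored by fluorescence microscopy, damage index by formula, reported as mean ± SD of 3–5 experiments.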

The test system of series [2] is Vero cell line. Kind of series: MTT assay, cytotoxicity on Vero. The settings on record: Chlorocebus sabaeus, 48 h, read-out: IC50 Vero cell line. In general terms: Tetrazolium dyes change colour on reduction, which living cells bring about.
Series [3] concerns MCF-7 cell line. The series can be described thus: MTT assay, anticancer activity on MCF-7 cell line. The settings on record: Homo sapiens, MCF7, 48 h.

For `C[S+](C)[O-]` [20% DMSO, Dimethyl sulfoxide], in series [1] (positive control, 20%), the damage index is 45, the fragmentation % was determined as 100% and the genetic damage index came out at 1.8.

`COc1cc(/C=C/C(=O)CC(=O)/C=C/c2ccc(O)c(OC)c2)ccc1O` [curcumin]: the figures for the IC50 in series [2] and in series [3] (read-out: IC50 MCF7 cell line) were 23.2 µg/mL (≈ 63 µM) and 11.5 µg/mL (≈ 31.1 µM), respectively. Besides, the damage index in series [1] (0.078 μg/mL), in series [1] (0.156 μg/mL), in series [1] (0.3125 μg/mL), in series [1] (0.625 μg/mL), in series [1] (1.25 μg/mL) and in series [1] (2.5 μg/mL) was 0 in each case. Besides, the damage index in series [1] (5 μg/mL) is reported as 0; in series [1] (10 μg/mL), 1; in series [1] (20 μg/mL), 2; in series [1] (40 μg/mL) it was 3. Besides, the fragmentation % in series [1] (0.078 μg/mL), in series [1] (0.156 μg/mL), in series [1] (0.3125 μg/mL), in series [1] (0.625 μg/mL), in series [1] (1.25 μg/mL) and in series [1] (2.5 μg/mL) was 0% in each case. Further, the fragmentation % in series [1] (5 μg/mL) amounted to 0%; in series [1] (10 μg/mL), 4%; in series [1] (20 μg/mL) it was 8%; in series [1] (40 μg/mL), 12%. For the same compound, the genetic damage index in series [1] (0.078 μg/mL), in series [1] (0.156 μg/mL), in series [1] (0.3125 μg/mL), in series [1] (0.625 μg/mL), in series [1] (1.25 μg/mL) and in series [1] (2.5 μg/mL) was 0 throughout. Also, the genetic damage index worked out at 0 in series [1] (5 μg/mL), 0.04 in series [1] (10 μg/mL), 0.08 in series [1] (20 μg/mL) and 0.12 in series [1] (40 μg/mL). Further, the “mean tail length n = 25” value in series [1] (0.078 μg/mL) is 0.36 ± 0.47; in series [1] (0.156 μg/mL), 0.46 ± 0.38; in series [1] (0.3125 μg/mL), 0.57 ± 0.22; in series [1] (0.625 μg/mL), 0.54 ± 0.28; in series [1] (1.25 μg/mL) it was 0.68 ± 0.35; in series [1] (2.5 μg/mL), 0.68 ± 0.74. In addition, the “mean tail length n = 25” value in series [1] (5 μg/mL) is recorded as 1.14 ± 0.72; in series [1] (10 μg/mL) it was 1.28 ± 0.28; in series [1] (20 μg/mL), 1.31 ± 0.74; in series [1] (40 μg/mL) it was 1.86 ± 0.73. Also, the inhibition at 40 µg/mL in series [3] (read-out: percentage inhibition against MCF7 cell line) was 64%.
